Source: ChEMBL document CHEMBL2010803, “Novel NSAID 1-acyl-4-cycloalkyl/arylsemicarbazides and 1-acyl-5-benzyloxy/hydroxy carbamoylcarbazides as potential anticancer agents and antioxidants” (Eur J Med Chem, 2012)
Activity calls are given as the source filed them. The rule behind the calls is not given here.

How the values were obtained:
HaCaT = assay: Cytostatic activity against human HaCaT cells after 72 hrs by MTT assay; type: ADME, cell-based
Method in brief: (§1)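 Monolayers in DMEM with 10% FBS, 2 mM L-glutamine and penicillin/streptomycin, 37 °C, 5% CO2. Seeded at 1–3 × 10^4 cells/ml, then compound added in tenfold dilutions (10⁻⁸–10⁻⁴ M) for 72 h. MTT read at 570 nm; percent growth taken against time-zero and untreated controls. IC50 by linear regression; quadruplicate, at least two experiments.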

HCT-116 = assay: Cytostatic activity against human HCT116 cells after 72 hrs by MTT assay; type: functional, cell-based; conditions: HCT-116, 72 h; method in brief: as §1
[1] = tested on: Vesicular stomatitis virus; assay: Antiviral activity against Vesicular stomatitis virus infected in human cervix carcinoma cells assessed as inhibition of virus-induced cytopathic effect at 0.32 to 100 uM; type: functional, organism-based
Method in brief: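 Confluent human cervix carcinoma (HeLa) cultures received 100 CCID50 of VSV together with the compound at 100, 40, 8, 1.6 or 0.32 μM. Cytopathicity was read at the point of full CPE in infected, untreated control wells.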

[2] = tested on: Mammalian orthoreovirus 1; assay: Antiviral activity against Reovirus-1 infected in african green monkey Vero cells assessed as inhibition of virus-induced cytopathic effect at 0.32 to 100 uM; type: functional, organism-based
Method in brief: (§2)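 Confluent cell cultures were infected with 100 CCID50 of virus in the presence of test compound at 100, 40, 8, 1.6 and 0.32 μM. Cytopathic effect was scored once it was complete in untreated infected controls.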

Influenza A virus [3] = assay: Antiviral activity against Influenza A virus H1N1 infected in MDCK cells assessed as inhibition of virus-induced cytopathic effect at 0.32 to 100 uM; type: functional, organism-based
Method in brief: (§3)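 Confluent MDCK monolayers were infected in the presence of the compound at 100, 40, 8, 1.6 and 0.32 μM. Viral cytopathicity was scored once it was complete in untreated infected control cultures.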

CCRF-CEM = assay: Cytostatic activity against human CEM cells after 3 days by coulter counter analysis; type: functional, cell-based; conditions: 72 h
Method in brief: (§4)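 300,000–500,000 cells/ml mixed 1:1 with compound dilutions and incubated at 37 °C for 2 days (L1210) or 3 days (CEM, HeLa). Cell number counted with a Coulter counter; HeLa trypsinized before counting.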

Felid alphaherpesvirus 1 = assay: Antiviral activity against Feline herpesvirus infected in feline CRFK cells assessed as inhibition of virus-induced cytopathic effect at 0.32 to 100 uM; type: functional, organism-based; method in brief: as §2
Sindbis virus = assay: Antiviral activity against Sindbis virus infected in african green monkey Vero cells assessed as inhibition of virus-induced cytopathic effect at 0.32 to 100 uM; type: functional, organism-based; method in brief: as §2
[4] = Antioxidant activity assessed as inhibition of AAPH-induced linoleic acid lipid peroxidation by measuring conjugated diene hydroperoxide level; type: functional; parameters: concentration or dose not given beside the values; conditions: dose or concentration not given here
Method in brief: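 Linoleic acid sodium salt (10 μL of 16 mM) in 0.05 M phosphate buffer pH 7.4 at 37 °C. Oxidation started under air with 50 μL of 40 mM AAPH. Conjugated diene hydroperoxide formation followed as absorbance rise at 234 nm; control contains the same DMSO level. At least triplicate.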

Punta Toro virus = assay: Antiviral activity against Punta Toro virus infected in african green monkey Vero cells assessed as inhibition of virus-induced cytopathic effect at 0.32 to 100 uM; type: functional, organism-based; method in brief: as §2
Glycine max = assay: Inhibition of soybean LOX assessed as conversion of sodium linoleate to 13- hydroperoxylinoleic acid at 100 uM
[5] = tested on: Human immunodeficiency virus 1; assay: Antiviral activity against HIV1 3B infected in human CEM cells assessed as inhibition of virus-induced CEM giant cell formation at 0.32 to 100 uM after 4 days; type: functional, organism-based; conditions: CCRF-CEM
Method in brief: (§5)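 CEM cells (~3 × 10^5 cells/cm³) exposed to 100 CCID50/ml of virus and seeded into wells holding compound dilutions. Incubated 4 days at 37 °C, then giant cell formation examined microscopically.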

Coxsackievirus B4 [6] = assay: Antiviral activity against Coxsackievirus B4 infected in african green monkey Vero cells assessed as inhibition of virus-induced cytopathic effect at 0.32 to 100 uM; type: functional, organism-based; method in brief: as §2
MCF7 = assay: Cytostatic activity against human MCF7 cells after 72 hrs by MTT assay; type: functional, cell-based; conditions: MCF7, 72 h; method in brief: as §1
Human respirovirus 3 = assay: Antiviral activity against Parainfluenza virus 3 infected in african green monkey Vero cells assessed as inhibition of virus-induced cytopathic effect at 0.32 to 100 uM; type: functional, organism-based; method in brief: as §2
[7] = tested on: Human immunodeficiency virus 2; assay: Antiviral activity against HIV2 ROD infected in human CEM cells assessed as inhibition of virus-induced CEM giant cell formation at 0.32 to 100 uM after 4 days; type: functional, organism-based; conditions: ISOLATE ROD, CCRF-CEM; method in brief: as §5
[8] = tested on: Respiratory syncytial virus; assay: Antiviral activity against RSV infected in human cervix carcinoma cells assessed as inhibition of virus-induced cytopathic effect at 0.32 to 100 uM; type: functional, organism-based; method in brief: as §2
Coxsackievirus B4 [9] = assay: Antiviral activity against Coxsackievirus B4 infected in human cervix carcinoma cells assessed as inhibition of virus-induced cytopathic effect at 0.32 to 100 uM; type: functional, organism-based; method in brief: as §2
L1210 = assay: Cytostatic activity against mouse L1210 cells after 2 days by coulter counter analysis; type: functional, cell-based; conditions: L1210, 48 h; method in brief: as §4
[10] = tested on: Vesicular stomatitis virus; assay: Antiviral activity against VSV infected in human lung fibroblast assessed as inhibition of virus-induced cytopathic effect at 0.32 to 100 uM; type: functional, organism-based
Vaccinia virus = assay: Antiviral activity against Vaccinia virus infected in human lung fibroblast assessed as inhibition of virus-induced cytopathic effect at 0.32 to 100 uM; type: functional, organism-based; conditions: Orthopoxvirus vaccinia
Feline coronavirus = assay: Antiviral activity against Feline coronavirus infected in feline CRFK cells assessed as inhibition of virus-induced cytopathic effect at 0.32 to 100 uM; type: functional, organism-based; method in brief: as §2
Influenza B virus = assay: Antiviral activity against Influenza B virus infected in MDCK cells assessed as inhibition of virus-induced cytopathic effect at 0.32 to 100 uM; type: functional, organism-based; method in brief: as §3
Human alphaherpesvirus 2 = assay: Antiviral activity against HSV2 G infected in human lung fibroblast assessed as inhibition of virus-induced cytopathic effect at 0.32 to 100 uM; type: functional, organism-based; conditions: strain G; method in brief: as §2
NCI-H460 = assay: Cytostatic activity against human NCI-H460 cells after 72 hrs by MTT assay; type: functional, cell-based; conditions: NCI-H460, 72 h; method in brief: as §1
Influenza A virus [11] = assay: Antiviral activity against Influenza A virus H3N2 infected in MDCK cells assessed as inhibition of virus-induced cytopathic effect at 0.32 to 100 uM; type: functional, organism-based; method in brief: as §3
[12] = tested on: Radical scavenging activity; assay: Antioxidant activity assessed as DPPH free radical scavenging activity at 100 uM after 60 mins by spectrophotometric analysis; type: functional
Method in brief: (§6)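 0.05 mM DPPH in absolute ethanol mixed with an equal volume of compound in DMSO (final 100 μM). Shaken and left 20 or 60 min, then absorbance read at 517 nm and percent activity calculated. Three replicates, averaged.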

Human alphaherpesvirus 1 = assay: Antiviral activity against HSV1 KOS infected in human lung fibroblast assessed as inhibition of virus-induced cytopathic effect at 0.32 to 100 uM; type: functional, organism-based; method in brief: as §2
[13] = tested on: Radical scavenging activity; assay: Antioxidant activity assessed as DPPH free radical scavenging activity at 100 uM after 20 mins by spectrophotometric analysis; type: functional; method in brief: as §6
HeLa = assay: Cytostatic activity against human HeLa cells after 3 days by coulter counter analysis; type: functional, cell-based; conditions: 72 h; method in brief: as §4

## O=c1[nH]cc(F)c(=O)[nH]1 [FLUOROURACIL]
HaCaT
  IC50: 0.3 µM

## CC(C(=O)NNC(=O)NCC1CCCCC1)c1cccc(Oc2ccccc2)c1 (centres undefined)
HCT-116
  IC50: 15 µM
[1]
  inhibition: inactive
[2]
  inhibition: inactive
Influenza A virus [3]
  inhibition: inactive
CCRF-CEM
  IC50: 24 µM
Felid alphaherpesvirus 1
  inhibition: inactive
Sindbis virus
  inhibition: inactive
[4]
  inhibition: 64%
Punta Toro virus
  inhibition: inactive
Glycine max
  inhibition: 12%
[5]
  inhibition: inactive
HaCaT
  IC50: 20 µM
Coxsackievirus B4 [6]
  inhibition: inactive
MCF7
  IC50: 13 µM
Human respirovirus 3
  inhibition: inactive
[7]
  inhibition: inactive
[8]
  inhibition: inactive
Coxsackievirus B4 [9]
  inhibition: inactive
L1210
  IC50: 22 µM
[10]
  inhibition: inactive
Vaccinia virus
  inhibition: inactive
Feline coronavirus
  inhibition: inactive
Influenza B virus
  inhibition: inactive
Human alphaherpesvirus 2
  inhibition: inactive
NCI-H460
  IC50: 19 µM
Influenza A virus [11]
  inhibition: inactive
[12]
  Activity: 21%
Human alphaherpesvirus 1
  inhibition: inactive
[13]
  Activity: 18%

## CC(C(=O)NNC(=O)NO)c1cccc(Oc2ccccc2)c1 (centres undefined)
HCT-116
  IC50: > 100 µM
[1]
  inhibition: inactive
[2]
  inhibition: inactive
Influenza A virus [3]
  inhibition: inactive
CCRF-CEM
  IC50: 183 µM
Felid alphaherpesvirus 1
  inhibition: inactive
Sindbis virus
  inhibition: inactive
[4]
  inhibition: 22%
Punta Toro virus
  inhibition: inactive
Glycine max
  inhibition: 3%
[5]
  inhibition: inactive
HeLa
  IC50: ≥ 250 µM
Coxsackievirus B4 [6]
  inhibition: inactive
MCF7
  IC50: > 100 µM
Human respirovirus 3
  inhibition: inactive
[7]
  inhibition: inactive
[8]
  inhibition: inactive
Coxsackievirus B4 [9]
  inhibition: inactive
L1210
  IC50: 125 µM
[10]
  inhibition: inactive
Vaccinia virus
  inhibition: inactive
Feline coronavirus
  inhibition: inactive
Influenza B virus
  inhibition: inactive
Human alphaherpesvirus 2
  inhibition: inactive
NCI-H460
  IC50: > 100 µM
Influenza A virus [11]
  inhibition: inactive
[12]
  Activity: 66%
Human alphaherpesvirus 1
  inhibition: inactive
[13]
  Activity: 39%
